Consider 12 compounds from ChEMBL document CHEMBL1134474, “Synthesis and biological evaluation of novel A-ring modified hexacyclic camptothecin analogues” (J Med Chem, 2001).

The target in experiment [1] is Acetylcholinesterase (Homo sapiens) (UniProt P22303). Description: Percent inhibition of acetylcholinesterase using ATCh1 as a substrate. Details: concentration or dose not given beside the values. Conditions: concentration not given here. The gist of the method:
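AChE (0.05 unit) with 10 mM DTNB and compound at 2 µM in 0.1 M potassium phosphate pH 8.0, preincubated 15 min at 37 °C. Reaction started with 85 µM acetylthiocholine iodide, 15 min at 37 °C. Absorbance at 412 nm, expressed as percent of colour without compound. Three or more determinations.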

Experiment [2] can be described thus: Relative tumor growth (RTG), calculated by dividing MTW28 by that on day 0 (MTW0) against WiDr xenografts in nude mice at a dose of 10 umol/kg. The format is functional, Mus musculus. The gist of the method: (§1)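 Treatment started about 3 weeks after transplant, at tumor weight 100 to 200 mg. 12 mice per group. Suspended in 0.5% CMC aqueous solution, given i.p. q4d×8 at 10 µmol/kg per injection. Calipers, V = 1/2 × a × b2. Read-outs on day 28: MTW, RTG (MTW28/MTW0), IR = (1 − RTG treated/RTG control) × 100. PR means 50% or greater regression.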

Experiment [3] is described as follows: Antitumor activity against MTW0 WiDr xenografts in nude mice at a dose of 10 umol/kg. The format is functional, Mus musculus. The gist of the method: as §1
A short description of experiment [4]: Antitumor activity against MTW28 WiDr xenografts in nude mice at a dose of 10 umol/kg. The class given is functional, Mus musculus. The gist of the method:
as §1

Experiment [5] is described as follows: Percentage of complete regression (CR) against WiDr xenografts in nude mice at a dose of 10 umol/kg. The class given is functional, Mus musculus. Put shortly:
as §1

Experiment [6] in a line: Percentage of inhibition rate (IR) against WiDr xenografts in nude mice at a dose of 10 umol/kg. The format is functional, Mus musculus. The gist of the method: as §1
Experiment [7] can be described thus: Percentage of 50% or greater regression (PR) against WiDr xenografts in nude mice at a dose of 10 umol/kg. The format is functional, Mus musculus. The gist of the method:
as §1

The next experiment deals with T1, DNA topoisomerase 1 (Mus musculus, UniProt Q04750).
T1 sequence (Q04750 whole entry): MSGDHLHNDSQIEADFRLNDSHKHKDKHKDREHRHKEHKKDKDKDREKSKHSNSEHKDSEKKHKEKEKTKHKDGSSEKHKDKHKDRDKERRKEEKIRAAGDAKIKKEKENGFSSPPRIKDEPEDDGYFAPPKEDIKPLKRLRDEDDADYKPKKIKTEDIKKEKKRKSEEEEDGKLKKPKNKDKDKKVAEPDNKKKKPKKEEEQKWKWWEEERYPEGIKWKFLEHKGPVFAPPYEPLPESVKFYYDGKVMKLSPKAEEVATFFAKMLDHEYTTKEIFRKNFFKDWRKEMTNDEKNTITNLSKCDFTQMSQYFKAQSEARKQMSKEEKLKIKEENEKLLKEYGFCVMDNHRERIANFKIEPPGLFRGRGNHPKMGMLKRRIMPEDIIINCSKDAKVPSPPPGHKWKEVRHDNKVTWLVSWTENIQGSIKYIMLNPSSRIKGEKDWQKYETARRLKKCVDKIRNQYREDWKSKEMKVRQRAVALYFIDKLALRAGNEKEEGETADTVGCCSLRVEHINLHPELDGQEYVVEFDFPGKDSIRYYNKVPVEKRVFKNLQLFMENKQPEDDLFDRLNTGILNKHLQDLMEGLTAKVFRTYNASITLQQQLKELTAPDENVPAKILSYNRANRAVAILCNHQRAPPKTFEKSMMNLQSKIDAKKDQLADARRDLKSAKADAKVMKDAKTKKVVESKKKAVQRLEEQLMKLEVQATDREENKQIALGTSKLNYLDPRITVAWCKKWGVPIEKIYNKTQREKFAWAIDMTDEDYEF
Description: Average concentration to cause 50% inhibition of topo 1 using the cleavable complex assay.

A further experiment concerns SK-BR-3. Description: In Vitro cytotoxicity against human breast cancer cell line (SK-BR-3). The class given is functional, cell-based. Put shortly: (§2)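 Cells grown in RPMI 1640 with 10% heat-inactivated FBS and penicillin-streptomycin, at 37 °C under 5% CO2. Seeding density set per line from growth curves. Eight concentrations diluted from DMSO stock, 4 days exposure. MTT added for 4 h, formazan dissolved in DMSO, absorbance at 550 nm. […] Three or more determinations.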

Another experiment concerns WiDr. Description: In Vitro cytotoxicity against human colon cancer cell line (WiDr). The class given is functional, cell-based. Put shortly:
as §2

For a further experiment, the system named is SK-OV-3. As to the kind of experiment: In Vitro cytotoxicity against human ovarian cancer cell line (SK-OV-3). The format is functional, cell-based. The gist of the method: as §2
The subject of a further experiment is A549. As to the kind of experiment: In Vitro cytotoxicity against human lung cancer cell line (A549). The class given is functional, cell-based. Put shortly: as §2
The subject of another experiment is NCI-H128. As to the kind of experiment: In Vitro cytotoxicity against human lung cancer cell line (H128). The format is functional, cell-based. Put shortly: as §2
For a further experiment, the system named is MKN-45. As to the kind of experiment: In Vitro cytotoxicity against human stomach cancer cell line (MKN45). The class given is functional, cell-based. The gist of the method: as §2

The structures appear in SMILES notation.

Acetylcholinesterase (Homo sapiens), sequence (P22303 whole entry): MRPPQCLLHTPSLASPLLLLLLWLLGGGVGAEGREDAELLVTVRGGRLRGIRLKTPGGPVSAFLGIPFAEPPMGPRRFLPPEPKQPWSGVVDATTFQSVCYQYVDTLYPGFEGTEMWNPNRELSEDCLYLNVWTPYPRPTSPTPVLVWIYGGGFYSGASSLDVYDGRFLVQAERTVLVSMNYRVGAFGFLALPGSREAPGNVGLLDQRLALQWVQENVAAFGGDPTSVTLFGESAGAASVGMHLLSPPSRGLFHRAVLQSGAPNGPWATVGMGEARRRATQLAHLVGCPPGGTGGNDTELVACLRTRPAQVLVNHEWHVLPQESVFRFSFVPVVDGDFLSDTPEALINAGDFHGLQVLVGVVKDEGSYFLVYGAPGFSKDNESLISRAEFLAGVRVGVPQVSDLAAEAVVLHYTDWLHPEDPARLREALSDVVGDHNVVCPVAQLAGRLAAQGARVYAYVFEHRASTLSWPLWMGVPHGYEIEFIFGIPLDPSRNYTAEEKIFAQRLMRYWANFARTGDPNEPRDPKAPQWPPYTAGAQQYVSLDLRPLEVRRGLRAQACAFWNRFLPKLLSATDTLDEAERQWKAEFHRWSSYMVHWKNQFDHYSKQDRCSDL

Take `CCc1c2c(nc3ccc4c(c13)NCCO4)-c1cc3c(c(=O)n1C2)COC(=O)[C@]3(O)CC`: the inhibition in [1] was determined as 12%. The RTG in experiment [2] was 0.12. The results for the Activity in [3] and in experiment [4] were 176 mg and 21 mg, respectively. The compound further returned a CR in [5] of 75%. Further, the IR in [6] is 98.6%. Moreover, the PR in experiment [7] came out at 25%. The IC50 on DNA topoisomerase 1 was 5 µM; in the experiment on SK-BR-3 it was 13 nM; in the experiment on WiDr, 16 nM; in the experiment with SK-OV-3 it was 14 nM; in the experiment on A549 it was 14 nM; in the experiment on NCI-H128, 7 nM. In the experiment with MKN-45, this compound returned an IC50 of 20 nM.
Take `CC[C@@]1(O)C(=O)OCc2c1cc1n(c2=O)Cc2cc3c4c(ccc3nc2-1)OCCN4CC#N`: the inhibition in [1] came to 20%. Further, the IC50 was 16 µM at DNA topoisomerase 1; 17 nM in the experiment on SK-BR-3; 30 nM in the experiment on WiDr; 32 nM with SK-OV-3; 37 nM in the experiment on A549; 14 nM in the experiment with NCI-H128. In addition, the IC50 with MKN-45 came to 40 nM.
In experiment [1], `CCc1c2c(nc3ccc4c(c13)N(C)CCO4)-c1cc3c(c(=O)n1C2)COC(=O)[C@]3(O)CC` displayed an inhibition of 19%. Also, the IC50 at DNA topoisomerase 1 amounted to 1600 µM; in the experiment on SK-BR-3, 107 nM; with WiDr, 135 nM; in the experiment with SK-OV-3 it was 142 nM; with A549 it was 85 nM; with NCI-H128 it was 76 nM. This compound also gave an IC50 in the experiment with MKN-45 of 152 nM.
Take `CC[C@@]1(O)C(=O)OCc2c1cc1n(c2=O)Cc2cc3c4c(ccc3nc2-1)OCCN4C`: the inhibition in experiment [1] came to 14%. Further, the IC50 against DNA topoisomerase 1 came to 21 µM; in the experiment on SK-BR-3 it was 25 nM; in the experiment with WiDr, 23 nM; in the experiment on SK-OV-3 it was 26 nM; in the experiment on A549, 21 nM; in the experiment with NCI-H128, 10 nM. Further, inhibition with MKN-45 was half-maximal at 19 nM (IC50).
With `CC[C@@]1(O)C(=O)OCc2c1cc1n(c2=O)Cc2cc3c4c(cc(CN(C)C)c3nc2-1)OCCN4`, the IC50 in the experiment with WiDr is 3190 nM; with SK-OV-3, 8630 nM; with A549 it was 8070 nM; in the experiment on NCI-H128 it was 8500 nM; in the experiment on MKN-45 it was 9570 nM.
Compound `CC[C@@]1(O)C(=O)OCc2c1cc1n(c2=O)Cc2cc3c4c(ccc3nc2-1)OCCN4` displayed an inhibition in experiment [1] of 13%. The IC50 at DNA topoisomerase 1 was 41 µM; in the experiment on SK-BR-3 it was 19 nM; in the experiment with WiDr, 23 nM; in the experiment on SK-OV-3, 28 nM; with A549, 23 nM; in the experiment with NCI-H128, 13 nM. Moreover, the IC50 in the experiment on MKN-45 is 20 nM.
For the compound `CCc1c2c(nc3ccc(O)cc13)-c1cc3c(c(=O)n1C2)COC(=O)[C@]3(O)CC` [7-ETHYL-10-HYDROXYCAMPTOTHECIN], the inhibition in experiment [1] worked out at 13%. For the same compound, the RTG in experiment [2] is on record as 0.15. In addition, the Activity in experiment [3] is reported as 177 mg; in experiment [4], 27 mg. In experiment [5], this compound came in with a CR of 75%. Also, the IR in experiment [6] came out at 98.2%. The PR in [7] was 8%. The IC50 turned out to be 4 µM against DNA topoisomerase 1; 4 nM in the experiment on SK-BR-3; 14 nM in the experiment on WiDr; 11 nM in the experiment with SK-OV-3; 16 nM with A549; 6 nM in the experiment with NCI-H128. In the experiment with MKN-45, this compound showed a half-maximal inhibitory concentration (IC50) of 8 nM.
Consider `CCN1CCOc2ccc3nc4c(cc3c21)Cn1c-4cc2c(c1=O)COC(=O)[C@]2(O)CC`, for which the inhibition in experiment [1] was determined as 9%. Moreover, the IC50 was 12 µM against DNA topoisomerase 1; 16 nM in the experiment on SK-BR-3; 21 nM in the experiment on WiDr; 19 nM in the experiment with SK-OV-3; 17 nM with A549; 13 nM in the experiment on NCI-H128. The compound further gave an IC50 with MKN-45 of 19 nM.
As to `CC[C@@]1(O)C(=O)OCc2c1cc1n(c2=O)Cc2cc3c4c(cc(CN5CCOCC5)c3nc2-1)OCCN4`, the IC50 in the experiment with WiDr is 5340 nM; in the experiment with SK-OV-3, 10600 nM; in the experiment on A549, 9590 nM; in the experiment with NCI-H128, 7440 nM; in the experiment with MKN-45, 15400 nM.
In experiment [1], `CC[C@@]1(O)C(=O)OCc2c1cc1n(c2=O)Cc2cc3c4c(ccc3nc2-1)OCCN4CCN` yielded an inhibition of 17%. The IC50 stood at 133 µM against DNA topoisomerase 1; 417 nM in the experiment on SK-BR-3; 415 nM in the experiment with WiDr; 533 nM in the experiment on SK-OV-3; 507 nM in the experiment on A549; 174 nM in the experiment with NCI-H128. In the experiment with MKN-45, this compound showed an IC50 of 536 nM.
Regarding `CC[C@@]1(O)C(=O)OCc2c1cc1n(c2=O)Cc2cc3ccccc3nc2-1` [CAMPTOTHECIN], the inhibition in [1] turned out to be 23%. Further, the IC50 on DNA topoisomerase 1 was 40 µM; in the experiment on SK-BR-3, 20 nM; in the experiment on WiDr, 17 nM; in the experiment on SK-OV-3, 20 nM; in the experiment with A549, 14 nM; with NCI-H128, 18 nM. In the experiment with MKN-45, this compound registered an IC50 of 17 nM.
In turn, `CC[C@@]1(O)C(=O)OCc2c1cc1n(c2=O)Cc2cc3c(CN(C)C)c(O)ccc3nc2-1` [TOPOTECAN] came in with an inhibition in [1] of 20%. Besides, the IC50 stood at 26 nM in the experiment with SK-BR-3; 56 nM in the experiment on WiDr; 48 nM in the experiment on SK-OV-3; 54 nM with A549; 31 nM in the experiment with NCI-H128; 38 nM in the experiment on MKN-45.

Usually inhibition stands for the drop in the measured response relative to a control, in per cent. Broadly, the IC50 is the concentration that gives 50% inhibition.
